The values below come from the EternaBench riboswitch data.

This series deals with MS2 coat protein. Nature of the series: apparent Kd, MS2 coat protein; higher = weaker binding; RNA-MaP array; FMN 200 µM where present. A digest of the protocol: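 The apparent Kd is reported as the median of filtered per-cluster binding-curve fits. To get these curves, designs transcribed by stalled E. coli RNA polymerase on Illumina sequencing-chip clusters were titrated with SNAP-549-labelled MS2 coat protein from 0.7 or 1.5 nM, doubling to 3 µM. Titrations were run without and then with constant ligand in 100 mM Tris-HCl pH 7.5, 80 mM KCl, 4 mM MgCl2, BSA, DTT, yeast tRNA and Tween-20, and green signal was normalised to red-channel RNA signal and control-cluster median Fmax.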

Setting [1] is: designed as: OFF switch for flavin mononucleotide, no ligand.
Where [2] appears, read: ligand present: flavin mononucleotide, designed as: OFF switch for flavin mononucleotide.
The mark [3] stands for this setting: designed as: ON switch for flavin mononucleotide, no ligand.
[4] abbreviates: ligand present: flavin mononucleotide, designed as: ON switch for flavin mononucleotide.

Regarding “ACAUGCGGAUGAGGAUAUUCAUUUAUGAGGAUAGAAGAAGGCAUACAUGAGGAUCACCCAUGUAUACGCAUGAGGAUCCCUUAC”, the “apparent Kd” value by setting is: under setting [1], 39.1 nM; under setting [2], 41 nM.

For “GGACGCGUAGGAUAUGCAAUCGAAGUCGAGUUUUCUGGUGGACAUGAGGAUCACCCAUGUAGAAGGAUGUAGCA”, the “apparent Kd” value by setting is: under setting [1], 44.2 nM; under setting [2], 33.4 nM.

As for “AAAUUUAACGAAGGAUAUGCUGACAUGAGGAUCACCCAUGUGUGCCUUGUGUUGCUGAAACGGGAGCAGAAGGUCGUAUACAUA”, the “apparent Kd” value came out at 694 nM under setting [1] and 1180 nM under setting [2].

As for “CCACUCUAUGCAGGAUAUCGAGCCUGGGCCUUAUUUUUUGUAAACAUGAGGAUCACCCAUGUCUUCGAGAAGGGCAUAACAACG”, the “apparent Kd” value was found to be 178 nM under setting [1] and 241 nM under setting [2].

For the sequence “GCAUGCAAGUAGAAGGGCAGAUAUUUUGAUACUGCAGGAUAUGCAGAAUCAUAUCCACAUGAUAACAUGAGGAUCACCCAUGUA”, the “apparent Kd” value under setting [1] turned out to be 33.7 nM and the “apparent Kd” value under setting [2] worked out at 26.1 nM.

Take “AAGUAUAGAGGAUAUACAUAGAUACAGAUUCAUGUAGAACUACAUGAGGAUCACCCAUGUAGAAGGCUAUACUA”: the “apparent Kd” value is, setting by setting: under setting [1], 30.2 nM; under setting [2], 159 nM.

With “AUUGUGUUAGGAUAUGCUUAUGGUGGGUAGUCCAGUAUGAAGUAGAAGGGACAUGAGGAUCACCCAUGUGCUCA”, the “apparent Kd” value was determined as 60.1 nM under setting [1] and 56.2 nM under setting [2].

For “GUAGCAUACCGAGGAUAUUCAUAUAGUAAUCUAACAUGAGGAUCACCCAUGUGGCGAAAGCCUUGGGAGAAGGCGGAAUGCUAC”, the “apparent Kd” value reads like this: under setting [3], 480 nM; under setting [4], 35.6 nM.

In the case of “GUGAUCUGAGUGAGGAUAUCCUUUAAGUAAUUGCAGGAGAAGGCACAUGAGGAUCACCCAUGUACAUCUUCGCG”, the “apparent Kd” value reads like this: under setting [1], 36.1 nM; under setting [2], 119 nM.

As to “CGCUAGUCAGGAUAUACGCACAUGUCACCAGACGUGAAGGGACAUGAGGAUCACCCAUGUAGAAGGGACUAGCC”, the “apparent Kd” value worked out at 98.5 nM under setting [1] and 246 nM under setting [2].

Take “GAGGACUGUAAAUUAACUCAAAUACAUGAGGAUCACCCAUGUAAGGAUAUCGUCAGGAAUACUGACGAGAAGGUACAUCAGUCC”: the “apparent Kd” value under setting [1] turned out to be 14.4 nM and the “apparent Kd” value under setting [2] is 20 nM.

With “CAAGGCGUUGACCGACUCCAGACAUGAGGAUCACCCAUGUAGAAGGAUAUGUACCGCACCCUUGGACAGAAGGUCUACUGGGUU”, the “apparent Kd” value is, setting by setting: under setting [1], 17 nM; under setting [2], 38.9 nM.

As for “AUUAUACAUGAGGAUCACCCAUGUUUUGGUGGGUCAGGAUAUAAAUUGAAUGAGUUUUAGUUAGAAGGGACAUUUA”, the “apparent Kd” value is, setting by setting: under setting [3], 56.5 nM; under setting [4], 42.9 nM.

For “CCACAGGUAGGAUAUGCUGGGUGGGAUAAAUAUUUCCUGAGACAUGAGGAUCACCCAUGUAGAAGGACCAAAAG”, the “apparent Kd” value reads like this: under setting [1], 18.3 nM; under setting [2], 16.1 nM.

For “CUUUUGUGAGGAUAUCAGUAGUAAAUAAAUAAAAUUACUUCUGAGAAGGCACAUGAGGAUCACCCAUGUUCCUC”, the “apparent Kd” value is 34.1 nM under setting [1] and 251 nM under setting [2].

Consider “ACAUGAUCAGGAUAUACAUGAGGAUCACCCAUGUUUAUCAGGGAAAAACCUUCUACAUGUAGAAGGGAUCUUGU”, for which the “apparent Kd” value amounted to 14.9 nM under setting [1] and 14.2 nM under setting [2].

As to “ACGUGUCGUGUAGGAUAUGACACAGGAAACUGGUCAGAAGGACAUGAGGAUCACCCAUGUAAAGUGUUUAAGAAUGACGUAUGC”, the “apparent Kd” value reads like this: under setting [1], 43.9 nM; under setting [2], 106 nM.

On to “GGUCCAACAUGAGGAUAUAGCACCUUAUUGGUGCUAGAAGGCGUGUCGAUAGACAUGAGGAUCACCCAUGUAAUAAAUUGGACC”, for which the “apparent Kd” value under setting [3] was found to be 793 nM and the “apparent Kd” value under setting [4] worked out at 139 nM.

Take “UAUUUUUAUGUAAGGAUAUGGGUUUGGUUGCGGGCUUAGAAGGUACAUGAGGAUCACCCAUGUAUAAUGUGCGU”: the “apparent Kd” value is, setting by setting: under setting [1], 29.6 nM; under setting [2], 30.5 nM.

As to “AGACAGAUCGAGAAGGGAACAUGAGGAUCACCCAUGUGGAAGACUUGAUGUUCAGGAUAUCGAAAGCCUGAGUUAGAUGAAUUG”, the “apparent Kd” value reads like this: under setting [1], 26.5 nM; under setting [2], 115 nM.

Turning to “GUAUUGAUAACAGGAUAUAUGAGUCCUACAUGAGGAUCACCCAUGUAGGUGAUCAGCCGUGAUUAGUAGAAGGGUUAUCAAUAC”, the “apparent Kd” value runs as follows: under setting [3], 12.5 nM; under setting [4], 5.98 nM.

As for “UGUCGGAGCAGAGGAUAUUACAUGAGGAUCACCCAUGUAUGAACCAAUAGCUGGAAACAGCAAUGUAAGAAGGCUGCUCCGUCA”, the “apparent Kd” value runs as follows: under setting [1], 11.9 nM; under setting [2], 167 nM.

As for “GAGAUCAUCACAGGAUAUGCAUUCCAUAAGUGGGCAGAAGGGUGAGAUUCAAGUGGACAUGAGGAUCACCCAUGUAUACUGCCU”, the “apparent Kd” value under setting [3] was 33.1 nM and the “apparent Kd” value under setting [4] was found to be 17.3 nM.

For “GGGCUCGGAGGAUAUACAUGAGGAUCACCCAUGUAUCUGGGUCUUAUUGGGCUCGGGUGUAGAAGGCUGGGUCU”, the “apparent Kd” value reads like this: under setting [1], 13.9 nM; under setting [2], 15.5 nM.
